Consider 4 compounds from article PMC4958041 (Journal of enzyme inhibition and medicinal chemistry, 2016).

Experiment [1] addresses T1, human TMEM16A (Homo sapiens, UniProt Q5XXA6, DEL476-501).
T1 sequence (Q5XXA6 with tags, fused parts or gaps isoform Q5XXA6-5 DEL539-564): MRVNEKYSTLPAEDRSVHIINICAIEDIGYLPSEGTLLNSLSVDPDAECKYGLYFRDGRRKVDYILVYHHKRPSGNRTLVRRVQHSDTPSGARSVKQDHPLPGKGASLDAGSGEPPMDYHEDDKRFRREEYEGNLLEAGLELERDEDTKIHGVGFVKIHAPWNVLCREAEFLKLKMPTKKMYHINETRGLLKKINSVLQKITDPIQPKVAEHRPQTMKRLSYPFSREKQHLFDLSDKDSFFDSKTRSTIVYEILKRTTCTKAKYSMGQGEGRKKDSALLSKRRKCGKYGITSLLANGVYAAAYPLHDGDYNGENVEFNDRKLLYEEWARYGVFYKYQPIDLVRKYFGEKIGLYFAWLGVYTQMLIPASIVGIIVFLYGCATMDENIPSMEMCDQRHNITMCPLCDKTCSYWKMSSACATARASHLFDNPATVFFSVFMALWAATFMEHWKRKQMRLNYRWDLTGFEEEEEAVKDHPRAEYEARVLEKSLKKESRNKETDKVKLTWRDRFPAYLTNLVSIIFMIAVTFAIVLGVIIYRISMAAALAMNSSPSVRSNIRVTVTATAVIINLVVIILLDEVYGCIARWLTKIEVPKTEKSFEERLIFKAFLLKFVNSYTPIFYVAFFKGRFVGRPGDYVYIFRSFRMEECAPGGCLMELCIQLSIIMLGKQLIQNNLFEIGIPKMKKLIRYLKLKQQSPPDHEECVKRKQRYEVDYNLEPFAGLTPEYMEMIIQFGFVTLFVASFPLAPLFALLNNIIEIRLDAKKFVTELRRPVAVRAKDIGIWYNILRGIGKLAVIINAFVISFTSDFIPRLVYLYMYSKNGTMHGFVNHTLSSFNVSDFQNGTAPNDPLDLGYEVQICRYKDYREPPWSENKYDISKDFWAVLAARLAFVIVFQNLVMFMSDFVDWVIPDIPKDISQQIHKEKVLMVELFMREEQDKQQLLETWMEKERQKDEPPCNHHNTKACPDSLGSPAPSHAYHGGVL
The experiment can be described thus: TMEM16A functional assay. In kind it is cell-based. The note with it: for TMEM16A inhibition activity on initial testing: tested at 10 µM, fluorescence plate reader assay. In outline:
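FRT cells stably co-expressing human TMEM16A (abc isoform) and YFP-H148Q/I152L/F46L, assayed 24 h after plating. Wells washed twice with PBS; test compound added in DMSO for 10 min. Fluorescence read every 400 ms: 2 s baseline, 140 mM iodide added at 2 s, then 70 mM iodide containing 300 µM ATP at 6.4 s. Initial iodide influx rate fitted by non-linear regression. Screen at 10 µM; IC50 from concentration-inhibition data.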

In experiment [2] the target is T1, human TMEM16A. The conditions noted are these: read-out: IC50, short-circuit current assay of TMEM16A function; as reported previously; cited from earlier work.
Experiment [3] concerns the target T1, human TMEM16A. The experiment can be described thus: Short-circuit current assay in FRT-TMEM16A cells. In kind it is cell-based. In outline: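 FRT cells stably expressing human TMEM16A, grown on Snapwell inserts and mounted in Ussing chambers. Basolateral membrane permeabilized with amphotericin B (250 µg/ml, 30 min). Chloride gradient: HCO3-buffered basolateral solution; apical 120 mM NaCl replaced by Na gluconate. 37 °C, 95% O2/5% CO2, 10-min stabilization. Test compound added apically 5 min before activation by 100 µM ATP. IC50 from short-circuit current concentration-dependence.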

Where two headings read alike, the source gives them in different places.

As usually defined, the IC50 is the concentration that inhibits the measured activity by half.

Turning to `Cc1c(O)nc(SCC(=O)Nc2nc(-c3ccccc3)cs2)nc1C(F)(F)F` [Compound 9ao, 2-(4-Hydroxy-5-methyl-6-trifluoromethyl-pyrimidin-2-ylsulfanyl)-N-(4-phenyl-thiazol-2-yl)-acetamide], on human TMEM16A [1], 6200 nM corresponded to half-maximal inhibition (IC50) and the “TMEM16A inhibition activity on initial testing” value (“TMEM16A inhibition activity” below) is “measurable activity”.

As for `CCc1c(C)nc(SCC(=O)Nc2nc(-c3ccc(OC)cc3)cs2)[nH]c1=O` [Compound T16Ainh-A01], the 50% inhibitory concentration (IC50) on human TMEM16A [2] is approximately 1000 nM.

On to `Cc1nc(SCC(=O)Nc2nc(-c3cccs3)cs2)nc(O)c1C` [Compound 9bs, 2-(4-Hydroxy-5,6-dimethyl-pyrimidin-2-ylsulfanyl)-N-(4-thiophen-2-yl-thiazol-2-yl)-acetamide], for which, on human TMEM16A [1], the IC50 stood at 2900 nM and the “TMEM16A inhibition activity” value is listed as “measurable activity”. The same compound displayed an IC50 against human TMEM16A [3] of approximately 3000 nM.

Consider `CCc1c(C)nc(SCC(=O)Nc2nc(-c3cccs3)cs2)nc1O` [Compound 9bo, 2-(5-Ethyl-4-hydroxy-6-methyl-pyrimidin-2-ylsulfanyl)-N-(4-thiophen-2-yl-thiazol-2-yl)-acetamide], for which, on human TMEM16A [1], the 50% inhibitory concentration (IC50) was 3500 nM and the “TMEM16A inhibition activity” value is “measurable activity”. On human TMEM16A [3], this compound displayed an IC50 of approximately 1000 nM.
